Assay outcomes deposited in PubChem by several laboratories.
An excerpt weighted towards active compounds, which were near 3.8% of everything screened.
Beta2AR agonist – beta2AR agonists driving receptor internalization, primary screen, cell-based, FAP fluorogen, flow cytometry; response, % (no concentration beside the values); AID 504454, 2011; Am2.2-beta2AR cells; 340,000 tested, 0.43% active;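 active = response above a set limit, near 3 SD of response in nonfluorescent compounds, cut at about 42% in these data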
Target sequence (P07550 whole entry, looked up): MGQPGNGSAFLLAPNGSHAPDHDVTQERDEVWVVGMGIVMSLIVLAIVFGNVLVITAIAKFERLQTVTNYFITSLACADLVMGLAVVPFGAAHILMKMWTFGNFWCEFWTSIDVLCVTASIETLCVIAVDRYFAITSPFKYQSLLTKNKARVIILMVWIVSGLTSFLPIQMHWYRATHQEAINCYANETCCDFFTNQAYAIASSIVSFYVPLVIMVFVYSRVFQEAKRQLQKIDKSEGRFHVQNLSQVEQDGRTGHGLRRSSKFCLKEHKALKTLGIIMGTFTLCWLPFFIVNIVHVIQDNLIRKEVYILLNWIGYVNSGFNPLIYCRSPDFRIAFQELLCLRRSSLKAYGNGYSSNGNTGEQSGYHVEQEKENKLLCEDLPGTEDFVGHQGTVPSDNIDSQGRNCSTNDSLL
MPTP block – mitochondrial permeability transition pore inhibitors, primary screen, biochemical, isolated mouse mitochondria, absorbance; inhibition, % at 10 µM; Ca2+ swelling absorbance, 30 min; AID 602449, 2012; 360,000 tested, 1.4% active;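 active = inhibition of 50% or more, scaled per plate between neutral and stimulator controls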
T cell modulator – modulators of CD8 T cell-vesicle binding, primary screen, mouse 2C CD8+ T cells, flow cytometry. 2C CD8+ T cell-vesicle binding; hits give low values. response (vesicle binding), % at 7 µM. 330,000 tested, 0.068% active;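 active = response, share of CD8 T cells binding vesicles, and their 90th percentile fluorescence all below set limits, cut at about 80% in these data, passing the limit was not always enough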;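 also: values below 100% mean blocked vesicle binding to the CD8+ T cells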
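Test system: purified 2C TCR transgenic mouse naive CD8+ T cells. Probe or stimulus: QL9-peptide-loaded Drosophila micro-vesicles bearing Ld, ICAM-1 and B7-1. Incubation: binding step 1.5 h, 37 °C, antibody labelling 20 min, ice. Measured by: flow cytometry of vesicle-bound cells.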
V-ATPase pH – regulators of yeast V-ATPase proton pumping, primary screen, pHLuorin cytosolic pH fluorescence; S. cerevisiae; 350,000 tested, 0.37% active; response, % at 10 µM; in the data active = response mostly above about 7.3%, no sharp cut-off; inactive = mostly below about 5.4%; also: actives read high
Granule exo inh – LAMP-1 surface exposure blockers, TALL-104 cells – cell-based, flow cytometry, MLPCN library, primary screen; inhibition, % at 10 µM; TALL-104 LAMP-1 surface exposure; cells stimulated with thapsigargin and PMA; AID 651702, 2012; 360,000 tested, 0.66% active;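 active = inhibition above about 55%, limit read from the data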
rCAG binder – binders of r(CAG) RNA repeats, primary screen, biochemical, fluorescence. r(CAG) RNA repeat, TO-PRO-1 dye displacement fluorescence. inhibition, % at 3 µM. 370,000 tested, 1.3% active;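 active = inhibition above the plate cutoff, the mean of all test compounds on that plate plus 3 SD, cut at about 35% in these data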;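 also: higher means more dye released from RNA so lower well fluorescence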
rCAG binder conf – small molecules binding CAG repeat RNA – biochemical, fluorescence, confirmation | 4,300 tested, 70% active | inhibition, % at 3 µM | shares compounds with rCAG binder | r(CAG) RNA repeat, TO-PRO-1 dye displacement fluorescence;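 active = inhibition above a per-plate cutoff, the mean inhibition of sample wells plus 3 SD, cut at about 35% in these data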;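 also: loss of TO-PRO-1 fluorescence as compound displaces dye from 1x1 AA loop RNA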
DNA CAG counter – displacement of TO-PRO-1 from CAG DNA duplex, counter-screen for rCAG RNA repeat binder project, biochemical, fluorescence, TO-PRO-1 dye, d(CAG) DNA oligo; d(CAG) DNA oligo TO-PRO-1 dye displacement; shares compounds with rCAG binder; 4,300 tested, 94% active; inhibition, % at 3 µM;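 active = inhibition above its plate's cutoff, the mean test-well inhibition plus 3 SD, cut at about 4.8% in these data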;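 also: hits displace the dye from DNA and so lower well fluorescence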
Each line names hits and unclear results; the compound was inactive in the other large screens (follow-up assays come after a bar, where shown).

CCN(CC)C(=O)CC[C@H]1CC[C@]2(CCCN(Cc3ccc(Br)cc3)C2)O1	none (no result: Beta2AR agonist, MPTP block, T cell modulator, V-ATPase pH, Granule exo inh)
CCNC(=O)N(C)[C@H]1C[C@H]2c3[nH]c4c(-c5cccc(C)c5)cccc4c3CCN2C[C@H]1[C@H](C)O	none (no result: Beta2AR agonist, MPTP block, T cell modulator, V-ATPase pH, Granule exo inh)
C=CCOC(=O)C1=C(C)N=c2s/c(=C3\C(=O)N(CC(=O)O)c4ccccc43)c(=O)n2C1c1ccc(OC)cc1 (stereo not drawn)	none
COc1ccc(-c2csc(C)n2)cc1OC	none
Cc1cc(=O)oc2c3c(cc(OCC(=O)NC(Cc4ccc(Cl)cc4)C(=O)O)c12)OC(C)(C)CC3 (stereo not drawn)	rCAG binder 46 | rCAG binder conf 53 | DNA CAG counter 17
COc1cccc(-c2nnc(Nc3nc4c(F)cccc4s3)o2)c1	rCAG binder 73 | rCAG binder conf 67 | DNA CAG counter 23
Cc1onc(-c2ccc(Cl)cc2)c1-c1ccn(S(=O)(=O)c2cccc(Cl)c2)n1	none (no result: Beta2AR agonist, MPTP block, T cell modulator, V-ATPase pH, Granule exo inh)
COC(=O)COc1ccc(C2Nc3c(Cl)ccc(C(=O)O)c3C3C=CCC32)cc1 (stereo not drawn)	rCAG binder 76 | rCAG binder conf 49 | DNA CAG counter 17
Cc1c(C)n(Cc2ccc(-c3ccccc3C(=O)O)cc2)c2ccc(C(=O)N[C@@H](C)c3ccc(Br)cc3)cc12	rCAG binder 77 (no result: Beta2AR agonist, MPTP block, T cell modulator, V-ATPase pH, Granule exo inh) | rCAG binder conf 77 | DNA CAG counter 38
O=C(c1cc(COc2ccc(F)cc2Cl)on1)N1CCCC(OCc2cccnc2)C1 (stereo not drawn)	none
COC(=O)[C@]12C[C@H](CC(=O)NCCCN3CCCC3=O)C(=O)N(Cc3cccc4ccccc34)C1=C[C@H](C1CCCC1)O[C@@H]2C	none (no result: Beta2AR agonist, MPTP block, T cell modulator, V-ATPase pH, Granule exo inh)
CC(NC(=O)CN1c2cccc3cccc(c23)S1(=O)=O)c1ccc(S(N)(=O)=O)cc1 (stereo not drawn)	rCAG binder 40 | rCAG binder conf inactive | DNA CAG counter 10
Cc1ccc(S(=O)(=O)NNC(=O)c2sc(NS(=O)(=O)c3ccccc3)nc2C)cc1	none
COc1ccc(OC)c(C2Nc3c(Cl)ccc(C(=O)O)c3C3C=CCC32)c1 (stereo not drawn)	rCAG binder 50 | rCAG binder conf inactive | DNA CAG counter 7.1
Cc1ccccc1S(=O)(=O)N1CCCc2nc(-c3ccc(F)cc3)ccc21	none (no result: Beta2AR agonist, MPTP block, T cell modulator, V-ATPase pH, Granule exo inh)
Cc1c(O)nc(SCC(=O)Nc2ccc3c4c(cccc24)CC3)n(-c2ccc(F)cc2)c1=O	rCAG binder 46 | rCAG binder conf inactive | DNA CAG counter 8.3
Cc1ccc(C(=O)O)cc1-c1ccc(/C=C2/NC(=O)N(c3ccccc3)C2=O)o1	rCAG binder 62 | rCAG binder conf 60 | DNA CAG counter 22
CCSc1n[nH]c(=O)n1C	none (no result: Beta2AR agonist, MPTP block, T cell modulator, V-ATPase pH, Granule exo inh)
Cc1ccc(NS(=O)(=O)c2ccc(Cl)c(NC(=S)NC(=O)C3CCCCC3)c2)cc1Cl	rCAG binder 44.9 | rCAG binder conf 41.2 | DNA CAG counter 17.0
O=C1NC(=S)SC1=Cc1ccccc1C(=O)O	none (no result: Beta2AR agonist, T cell modulator, V-ATPase pH)
O=C(O)COc1ccccc1/C=N/NC(=O)CSc1nc2ccccc2s1	none
c1coc(-c2nc(N=C3N=c4ccccc4=N3)[nH]c2-c2ccco2)c1	rCAG binder 39.2 (no result: Beta2AR agonist, T cell modulator) | rCAG binder conf inactive | DNA CAG counter 18.8
Cc1ccc(N=C2S/C(=C\c3cn(CC(=O)O)c4ccccc34)C(=O)N2C)cc1	rCAG binder 77 | rCAG binder conf 76 | DNA CAG counter 36
O=C(c1ccco1)N1CCCC(c2nc3c(nnn3Cc3ccccc3)c(=O)[nH]2)C1 (stereo not drawn)	none
CCC(Sc1ncccc1C(=O)O)C(=O)N1CCCC1 (stereo not drawn)	rCAG binder 43 | rCAG binder conf inactive | DNA CAG counter inactive
N#C/C(=N\Nc1ccc(Cl)c(Cl)c1)C(=O)C1CC1	rCAG binder 52 | rCAG binder conf 55 | DNA CAG counter 17
O=C(O)COc1ccc(/C=N/NC(=O)c2cn(-c3ccccc3)nc2-c2ccccc2)cc1	rCAG binder 43 | rCAG binder conf 35 | DNA CAG counter 10
COC[C@@H](O)[C@H]1OCc2cccc(OC)c2[C@@H]1/C=C/c1ccccc1	none (no result: Beta2AR agonist, MPTP block, T cell modulator, V-ATPase pH, Granule exo inh)
O=C(CSc1n[nH]c(-c2ccc(S(=O)(=O)N3CCCCC3)cc2)n1)Nc1nccs1	rCAG binder 39 | rCAG binder conf 36 | DNA CAG counter 9.0
Cc1ccc(Nc2nc(-c3c(C)nc4ncccn34)cs2)cc1	none
CCOc1ccccc1-n1c(SCC(=O)Nc2ccccc2C(=O)O)nc2ccccc2c1=O	rCAG binder 35 | rCAG binder conf inactive | DNA CAG counter 7.8
Cc1c(C(=O)NCc2ccccc2)c(-c2ccccc2)nn1-c1ccccc1	none
Cc1ccc(C(=O)O)cc1-c1ccc(/C=C2\SC(=O)N(CC(=O)Nc3ccccc3)C2=O)o1	rCAG binder 42 | rCAG binder conf 89 | DNA CAG counter 66
O=C1CS(=O)(=O)N(Cc2cccc(F)c2)c2ccc(Br)cc21	rCAG binder 52.4 | rCAG binder conf inactive | DNA CAG counter 13.9
Cc1cc(Nc2ccccc2)nn1C(=O)c1ccccc1	none
Cc1ccc(NC(=O)CSc2nccn2C)cc1S(=O)(=O)N1CCOCC1	none
CCN(C(=O)CSc1nc2cc(C(=O)O)ccc2c(=O)n1Cc1ccccc1)c1ccccc1	rCAG binder 38 | rCAG binder conf 53 | DNA CAG counter 16
Cc1cccc(-n2c(O)c(C=Nc3ccccc3-c3n[nH]c(=S)[nH]c3=O)c3ccccc3c2=O)n1	rCAG binder 46 | rCAG binder conf 44 | DNA CAG counter 13
C=CCNC(=S)NCC1COc2ccccc2O1 (stereo not drawn)	none
Cc1ccccc1OCCCC(=O)Nc1ccc(S(=O)(=O)Nc2onc(C)c2C)cc1	rCAG binder 52 | rCAG binder conf inactive | DNA CAG counter 9.4
O=C(CCN1C(=O)/C(=C/c2cccs2)SC1=S)Nc1ccc(C(=O)O)c(O)c1	rCAG binder 93 | rCAG binder conf 80 | DNA CAG counter 50
CC(/C=C/c1ccco1)=N\NC(=O)c1cc(Cl)ccc1O	rCAG binder 49 | rCAG binder conf 37 | DNA CAG counter 16
